Measurements as given in ChEMBL document CHEMBL4689842, “EUbOPEN Chemogenomics Library wave 1” (2021).
Several values for one entry are separate records, joined by “and”; a condition that tells them apart may be missing. Equal entries are not always repeated.

Tested on: Fibroblast
Assay: Multiplex assay against human fibroblast
Type: toxicity, cell-based
Summary of the method: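 Compound was added to live cells that had been stained at seeding with Hoechst33342, BioTracker Green Microtubule Cytoskeleton Dye, MitoTracker Red and Annexin V Alexa Fluor 680, and imaging followed on a CQ1 microscope at 37°C and 5% CO2. CellPathfinder machine-learning gating divided cells into Hoechst high-intensity objects or normal cells, normal cells into healthy, pyknosed or fragmented nuclei, and pyknosed cells into mitotic or apoptotic. Tubulin, mitochondrial-mass and membrane-permeability phenotypes are per cents of healthy-nucleus cells.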

[1] = 12 h, 1 µM, compound concentration 1 uM, replicate 1
[2] = 12 h, 1 µM, compound concentration 1 uM, replicate 2
[3] = 12 h, 10 µM, compound concentration 10 uM, replicate 1
[4] = 12 h, 10 µM, compound concentration 10 uM, replicate 2
[5] = 24 h, 1 µM, compound concentration 1 uM, replicate 1
[6] = 24 h, 1 µM, compound concentration 1 uM, replicate 2
[7] = 24 h, 10 µM, compound concentration 10 uM, replicate 1
[8] = 24 h, 10 µM, compound concentration 10 uM, replicate 2
[9] = 48 h, 1 µM, compound concentration 1 uM, replicate 1
[10] = 48 h, 1 µM, compound concentration 1 uM, replicate 2
[11] = 48 h, 10 µM, compound concentration 10 uM, replicate 1
[12] = 48 h, 10 µM, compound concentration 10 uM, replicate 2

Structure (SMILES): Cn1cc(-c2[nH]c3cc(NC(=O)[C@H](N)C4CCCCC4)cc4c3c2C=NNC4=O)cn1
- Population Apoptotic (%) [1]: 76%
- Population Fragmented Nuclei (%) [1]: 27%
- Population Healthy Nuclei (%) [1]: 42%
- Population Hoechst High Intensity Objects (%) [1]: 8%
- Population Membrane Permeable-Phenotype (%) [1]: 18%
- Population Mitochondria Different-Phenotype (%) [1]: 13%
- Population Mitotic Cells (%) [1]: 23%
- Population Normal (%) [1]: 91%
- Population Pyknosed Nuclei (%) [1]: 30%
- Population Tubulin-Different-Phenotype (%) [1]: 28%
- Total Cell Count [1]: 138
- Population Apoptotic (%) [2]: 33%
- Population Fragmented Nuclei (%) [2]: 13%
- Population Healthy Nuclei (%) [2]: 72%
- Population Hoechst High Intensity Objects (%) [2]: 3%
- Population Membrane Permeable-Phenotype (%) [2]: 4%
- Population Mitochondria Different-Phenotype (%) [2]: 7%
- Population Mitotic Cells (%) [2]: 66%
- Population Normal (%) [2]: 96%
- Population Pyknosed Nuclei (%) [2]: 13%
- Population Tubulin-Different-Phenotype (%) [2]: 12%
- Total Cell Count [2]: 51
- Population Apoptotic (%) [3]: 69%
- Population Fragmented Nuclei (%) [3]: 48%
- Population Healthy Nuclei (%) [3]: 38%
- Population Hoechst High Intensity Objects (%) [3]: 20%
- Population Membrane Permeable-Phenotype (%) [3]: 20%
- Population Mitochondria Different-Phenotype (%) [3]: 4%
- Population Mitotic Cells (%) [3]: 30%
- Population Normal (%) [3]: 79%
- Population Pyknosed Nuclei (%) [3]: 13%
- Population Tubulin-Different-Phenotype (%) [3]: 43%
- Total Cell Count [3]: 244
- Population Fragmented Nuclei (%) [4]: 37%
- Population Healthy Nuclei (%) [4]: 42%
- Population Hoechst High Intensity Objects (%) [4]: 9%
- Population Membrane Permeable-Phenotype (%) [4]: 21%
- Population Mitochondria Different-Phenotype (%) [4]: 53%
- Population Normal (%) [4]: 90%
- Population Pyknosed Nuclei (%) [4]: 19%
- Population Tubulin-Different-Phenotype (%) [4]: 57%
- Total Cell Count [4]: 91
- Population Apoptotic (%) [5]: 58%
- Population Fragmented Nuclei (%) [5]: 27%
- Population Healthy Nuclei (%) [5]: 44%
- Population Hoechst High Intensity Objects (%) [5]: 12%
- Population Membrane Permeable-Phenotype (%) [5]: 20%
- Population Mitochondria Different-Phenotype (%) [5]: 3%
- Population Mitotic Cells (%) [5]: 41%
- Population Normal (%) [5]: 87%
- Population Pyknosed Nuclei (%) [5]: 28%
- Population Tubulin-Different-Phenotype (%) [5]: 26%
- Total Cell Count [5]: 137
- Population Apoptotic (%) [6]: 43%
- Population Fragmented Nuclei (%) [6]: 13%
- Population Healthy Nuclei (%) [6]: 70%
- Population Hoechst High Intensity Objects (%) [6]: 3%
- Population Membrane Permeable-Phenotype (%) [6]: 9%
- Population Mitochondria Different-Phenotype (%) [6]: 6%
- Population Mitotic Cells (%) [6]: 56%
- Population Normal (%) [6]: 96%
- Population Pyknosed Nuclei (%) [6]: 15%
- Population Tubulin-Different-Phenotype (%) [6]: 15%
- Total Cell Count [6]: 52
- Population Apoptotic (%) [7]: 62%
- Population Fragmented Nuclei (%) [7]: 54%
- Population Healthy Nuclei (%) [7]: 37%
- Population Hoechst High Intensity Objects (%) [7]: 23%
- Population Membrane Permeable-Phenotype (%) [7]: 20%
- Population Mitochondria Different-Phenotype (%) [7]: 1%
- Population Mitotic Cells (%) [7]: 37%
- Population Normal (%) [7]: 76%
- Population Pyknosed Nuclei (%) [7]: 8%
- Population Tubulin-Different-Phenotype (%) [7]: 52%
- Total Cell Count [7]: 256
- Population Apoptotic (%) [8]: 86%
- Population Fragmented Nuclei (%) [8]: 34%
- Population Healthy Nuclei (%) [8]: 29%
- Population Hoechst High Intensity Objects (%) [8]: 16%
- Population Membrane Permeable-Phenotype (%) [8]: 44%
- Population Mitochondria Different-Phenotype (%) [8]: 61%
- Population Mitotic Cells (%) [8]: 13%
- Population Normal (%) [8]: 83%
- Population Pyknosed Nuclei (%) [8]: 36%
- Population Tubulin-Different-Phenotype (%) [8]: 55%
- Total Cell Count [8]: 106
- Population Apoptotic (%) [9]: 43%
- Population Fragmented Nuclei (%) [9]: 30%
- Population Healthy Nuclei (%) [9]: 49%
- Population Hoechst High Intensity Objects (%) [9]: 14%
- Population Membrane Permeable-Phenotype (%) [9]: 26%
- Population Mitochondria Different-Phenotype (%) [9]: 3%
- Population Mitotic Cells (%) [9]: 56%
- Population Normal (%) [9]: 85%
- Population Pyknosed Nuclei (%) [9]: 20%
- Population Tubulin-Different-Phenotype (%) [9]: 26%
- Total Cell Count [9]: 134
- Population Apoptotic (%) [10]: 0%
- Population Fragmented Nuclei (%) [10]: 47%
- Population Healthy Nuclei (%) [10]: 50%
- Population Hoechst High Intensity Objects (%) [10]: 15%
- Population Membrane Permeable-Phenotype (%) [10]: 20%
- Population Mitochondria Different-Phenotype (%) [10]: 2%
- Population Mitotic Cells (%) [10]: 100%
- Population Normal (%) [10]: 84%
- Population Pyknosed Nuclei (%) [10]: 2%
- Population Tubulin-Different-Phenotype (%) [10]: 38%
- Total Cell Count [10]: 103
- Population Apoptotic (%) [11]: 77%
- Population Fragmented Nuclei (%) [11]: 52%
- Population Healthy Nuclei (%) [11]: 41%
- Population Hoechst High Intensity Objects (%) [11]: 39%
- Population Membrane Permeable-Phenotype (%) [11]: 14%
- Population Mitochondria Different-Phenotype (%) [11]: 3%
- Population Mitotic Cells (%) [11]: 22%
- Population Normal (%) [11]: 60%
- Population Pyknosed Nuclei (%) [11]: 5%
- Population Tubulin-Different-Phenotype (%) [11]: 36%
- Total Cell Count [11]: 251
- Population Apoptotic (%) [12]: 50%
- Population Fragmented Nuclei (%) [12]: 62%
- Population Healthy Nuclei (%) [12]: 35%
- Population Hoechst High Intensity Objects (%) [12]: 32%
- Population Membrane Permeable-Phenotype (%) [12]: 11%
- Population Mitochondria Different-Phenotype (%) [12]: 2%
- Population Mitotic Cells (%) [12]: 50%
- Population Normal (%) [12]: 67%
- Population Pyknosed Nuclei (%) [12]: 1%
- Population Tubulin-Different-Phenotype (%) [12]: 53%
- Total Cell Count [12]: 186

Structure (SMILES): C[C@@]1(C(=O)Nc2ccc(F)nc2)CCCN1c1nc(Nc2cc(C3CC3)n[nH]2)c2cccn2n1 [BMS-754807]
- Population Apoptotic (%) [1]: 63%
- Population Fragmented Nuclei (%) [1]: 36%
- Population Healthy Nuclei (%) [1]: 50%
- Population Hoechst High Intensity Objects (%) [1]: 10%
- Population Membrane Permeable-Phenotype (%) [1]: 18%
- Population Mitochondria Different-Phenotype (%) [1]: 13%
- Population Mitotic Cells (%) [1]: 36%
- Population Normal (%) [1]: 89%
- Population Pyknosed Nuclei (%) [1]: 13%
- Population Tubulin-Different-Phenotype (%) [1]: 69%
- Total Cell Count [1]: 257
- Population Apoptotic (%) [2]: 66%
- Population Fragmented Nuclei (%) [2]: 75%
- Population Healthy Nuclei (%) [2]: 16%
- Population Hoechst High Intensity Objects (%) [2]: 28%
- Population Membrane Permeable-Phenotype (%) [2]: 50%
- Population Mitochondria Different-Phenotype (%) [2]: 33%
- Population Mitotic Cells (%) [2]: 33%
- Population Normal (%) [2]: 71%
- Population Pyknosed Nuclei (%) [2]: 8%
- Population Tubulin-Different-Phenotype (%) [2]: 66%
- Total Cell Count [2]: 52
- Population Apoptotic (%) [3]: 63% and 78%
- Population Fragmented Nuclei (%) [3]: 22% and 25%
- Population Healthy Nuclei (%) [3]: 42%
- Population Hoechst High Intensity Objects (%) [3]: 16% and 15%
- Population Mitotic Cells (%) [3]: 36% and 21%
- Population Normal (%) [3]: 84%
- Population Pyknosed Nuclei (%) [3]: 34% and 16%
- Total Cell Count [3]: 75 and 165
- Population Apoptotic (%) [4]: 80% and 33%
- Population Healthy Nuclei (%) [4]: 37% and 58%
- Population Hoechst High Intensity Objects (%) [4]: 29% and 13%
- Population Membrane Permeable-Phenotype (%) [4]: 17% and 22%
- Population Normal (%) [4]: 70% and 86%
- Total Cell Count [4]: 87 and 53
- Population Apoptotic (%) [5]: 63%
- Population Fragmented Nuclei (%) [5]: 27%
- Population Healthy Nuclei (%) [5]: 55%
- Population Hoechst High Intensity Objects (%) [5]: 9%
- Population Membrane Permeable-Phenotype (%) [5]: 10%
- Population Mitochondria Different-Phenotype (%) [5]: 26%
- Population Mitotic Cells (%) [5]: 36%
- Population Normal (%) [5]: 90%
- Population Pyknosed Nuclei (%) [5]: 16%
- Population Tubulin-Different-Phenotype (%) [5]: 70%
- Total Cell Count [5]: 219
- Population Apoptotic (%) [6]: 75%
- Population Fragmented Nuclei (%) [6]: 65%
- Population Healthy Nuclei (%) [6]: 19%
- Population Hoechst High Intensity Objects (%) [6]: 40%
- Population Membrane Permeable-Phenotype (%) [6]: 40%
- Population Mitochondria Different-Phenotype (%) [6]: 40%
- Population Mitotic Cells (%) [6]: 25%
- Population Normal (%) [6]: 59%
- Population Pyknosed Nuclei (%) [6]: 15%
- Population Tubulin-Different-Phenotype (%) [6]: 60%
- Total Cell Count [6]: 44
- Population Apoptotic (%) [7]: 41% and 63%
- Population Fragmented Nuclei (%) [7]: 26% and 20%
- Population Healthy Nuclei (%) [7]: 53% and 63%
- Population Hoechst High Intensity Objects (%) [7]: 21% and 13%
- Population Membrane Permeable-Phenotype (%) [7]: 35% and 15%
- Population Mitotic Cells (%) [7]: 58% and 36%
- Population Normal (%) [7]: 78% and 86%
- Population Pyknosed Nuclei (%) [7]: 19% and 15%
- Total Cell Count [7]: 80 and 166
- Population Apoptotic (%) [8]: 60% and 37%
- Population Healthy Nuclei (%) [8]: 28% and 47%
- Population Mitochondria Different-Phenotype (%) [8]: 25% and 59%
- Population Mitotic Cells (%) [8]: 40% and 62%
- Population Normal (%) [8]: 68% and 90%
- Total Cell Count [8]: 83 and 51
- Population Apoptotic (%) [11]: 92%
- Population Fragmented Nuclei (%) [11]: 35%
- Population Healthy Nuclei (%) [11]: 39%
- Population Hoechst High Intensity Objects (%) [11]: 27%
- Population Membrane Permeable-Phenotype (%) [11]: 23%
- Population Mitochondria Different-Phenotype (%) [11]: 28%
- Population Mitotic Cells (%) [11]: 7%
- Population Normal (%) [11]: 72%
- Population Pyknosed Nuclei (%) [11]: 24%
- Population Tubulin-Different-Phenotype (%) [11]: 85%
- Total Cell Count [11]: 73
- Population Apoptotic (%) [12]: 70%
- Population Fragmented Nuclei (%) [12]: 27%
- Population Healthy Nuclei (%) [12]: 56%
- Population Hoechst High Intensity Objects (%) [12]: 9%
- Population Membrane Permeable-Phenotype (%) [12]: 24%
- Population Mitochondria Different-Phenotype (%) [12]: 43%
- Population Mitotic Cells (%) [12]: 30%
- Population Normal (%) [12]: 90%
- Population Pyknosed Nuclei (%) [12]: 15%
- Population Tubulin-Different-Phenotype (%) [12]: 100%
- Total Cell Count [12]: 72
